The list is not random: actives were taken first. Their share in the collection is about 3.8%.
DENV2 CPE = protects cells from dengue virus 2 cytopathic effect; CPE inhibition, % at 9.99 µM; DENV2-infected cells, cytopathic effect rescue, plate reader; 350,000 tested, 1.7% active; in the data active = CPE inhibition above about 20%, passing the limit was not always enough; inconclusive = no clear call, values can overlap the other calls; tested in BHK-21 cells;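 also: 0% = median of neutral control wells and 100% = median of positive control wells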
FGF22 binding = FGF22 (human) thermal shift binding. recombinant FGF22 thermal shift, SYPRO orange fluorescence; percent of sucrose octasulfate shift, DMSO zero. activity (Tm shift, normalised), % at 9.99 µM. 340,000 tested, 1.5% active;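 active = mean Tm shift, scaled 0 neutral to 100 positive control, at about 1.3% or above, every replicate too, limit read from the data; inconclusive = no clear call, values can overlap the other calls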
Target sequence (Q9HCT0 whole entry, looked up): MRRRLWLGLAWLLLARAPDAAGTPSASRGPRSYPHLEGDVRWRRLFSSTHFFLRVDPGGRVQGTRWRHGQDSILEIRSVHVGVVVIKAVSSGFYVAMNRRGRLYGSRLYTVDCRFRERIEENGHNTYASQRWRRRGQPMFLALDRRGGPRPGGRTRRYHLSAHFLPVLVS
FN deposit inh = fibronectin deposition inhibition | AID 743247 | 350,000 tested, 0.086% active | inhibition, % at 12.6 µM | AH1F fibroblasts, Alexa488-fibronectin deposition fluorescence, overnight;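 active = mean inhibition across replicates of 30% or more, regardless of how many single replicates reach that level; inconclusive = mean under 30% yet at least half of replicates reach 30%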;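 also: positive control wells lacked labelled fibronectin entirely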
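test system = AH1F fibroblasts assembling fluorescent fibronectin matrix | quantity = 10000 AH1F cells per well | buffer or medium = DMEM plus 2% serum, read in PBS | doses = single dose, pinned | incubation = 1 h cell attachment, overnight exposure to compound and label | detection = fluorescence at 485 nm excitation, 525 nm emission | read-out basis = inhibition from reduced deposited-fibronectin fluorescence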
XiGFP reactiv = X-chromosome reactivation activator. XiGFP mouse fibroblasts, % GFP-positive cells imaging, 3 d; cells co-treated with 5-aza-dC sensitizer; scaled so ellipticine positive control = 100%. activation, % at 7.58 µM. 360,000 tested, 0.055% active. AID 743238;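 active = mean normalized replicate activation at least 10% and every replicate at or above 10%; inconclusive = only one of the two criteria met; inactive = mean below 10% and not all replicates reach 10%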;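 also: 0% = median of on-plate neutral control wells and 100% = ellipticine 6 µM median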
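Assay system – SV40-immortalized XiGFP fibroblast cells, line 68-5-11 · Buffer or medium – DMEM supplemented with 5-aza-dC as sensitizing agent · Dosing – one concentration, pinned · Benchmarks – positive control ellipticine, 6 µM final · Times – 3 days compound exposure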
SIRT5 block = blocks human SIRT5 desuccinylation of peptide | Q9NXA8 | Purified SirT5, succinyl-peptide AMC, trypsin-coupled fluorescence | inhibition, % at 15 µM | 330,000 tested, 1.1% active | AID 652115; in the data active = inhibition above about 15%; inconclusive = no clear call, values can overlap the other calls
Target sequence (Q9NXA8 whole entry, looked up): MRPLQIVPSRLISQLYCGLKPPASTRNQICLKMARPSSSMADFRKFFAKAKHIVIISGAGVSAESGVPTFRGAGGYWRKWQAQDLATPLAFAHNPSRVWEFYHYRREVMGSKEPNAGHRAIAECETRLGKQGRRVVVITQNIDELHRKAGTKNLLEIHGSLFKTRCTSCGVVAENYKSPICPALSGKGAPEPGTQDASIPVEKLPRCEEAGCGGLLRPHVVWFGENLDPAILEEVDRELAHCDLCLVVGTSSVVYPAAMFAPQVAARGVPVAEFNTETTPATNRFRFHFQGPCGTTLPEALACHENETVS
ARNT TACC3 PPI = disrupts binding between human ARNT and TACC3; Q9Y6A5; AlphaScreen His-ARNT PAS-B/GST-TACC3 binding, luminescence; TACC3 fragment carries E629A point mutation; inhibition, % at 9.99 µM; 390,000 tested, 0.66% active; AID 623870;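 active = mean inhibition of replicates at least 50% and at least half of replicates each reaching 50%; inconclusive = half or more replicates reach 50% but mean below 50%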;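 also: 0% = complete ARNT plus TACC3 wells and 100% = ARNT alone without TACC3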
Numbers without * were called inactive; u = inconclusive; x = no result given.

SMILES	DENV2 CPE	FGF22 binding	FN deposit inh	XiGFP reactiv	SIRT5 block	ARNT TACC3 PPI
CCNC(=O)[C@H]1[C@H](CO)[C@H]2Cn3c(ccc(-c4ccccc4)c3=O)[C@H]2N1Cc1cccnc1	5.3	-0.1	x	0.4	-10.7	7.3
C[C@H](CO)N1C[C@H](C)[C@@H](CN(C)S(=O)(=O)c2cn(C)cn2)Oc2ncc(C3=CCCC3)cc2C1=O	22.9*	-0.1	-10.9	0.1	2.6	-6.3
Cc1ccc(NC(=S)NC(=O)c2cncc(Br)c2)cc1Cl	-2.1	0.0	-2.8	0.0	29.2*	x
C=CCn1c(Cc2nc3ccc(Cl)cc3[nH]2)n[nH]c1=S	x	x	-1.7	x	x	36.5*
C[C@H]1CN([C@@H](C)CO)C(=O)CCCn2cc(nn2)CO[C@H]1CN(C)S(=O)(=O)c1ccc(C#N)cc1	6.3	-0.2	2.9	0.0	0.5	-3.5
CC(=O)NC(c1cccs1)c1cc(F)c2cccnc2c1O (configuration not stated)	x	43.4*	-15.1	0.0	-2.1	55.8*
O=C1OC(c2ccccc2)(c2ccccc2)c2ccsc21	-5.6	44.1*	-4.2	0.2	x	x
Cc1noc(C)c1S(=O)(=O)Nc1ccc2c(c1)C(=O)N([C@H](C)CO)C[C@H](C)[C@H](CN(C)Cc1ccc(C(=O)O)cc1)O2	0.6	-0.1	x	0.0	-1.7	-8.4
CCOC(=O)CSc1nc2nc(Cl)c(Cl)nc2[nH]1	7.0	0.6	-3.4	0.0	-53.5	x
COc1cc2c(cc1OC)-c1cc(Nc3ccccc3C)nc(=O)n1CC2	-4.3	-0.2	20.4	0.0	2.6	23.1
Cc1cc(C(=O)Nc2cccc3c2O[C@H](CN(C)Cc2ccc(Oc4ccccc4)cc2)[C@@H](C)CN([C@H](C)CO)C3=O)n(C)n1	-5.9	-0.6	x	0.0	16.7*	1.8
Cc1ccc2nc3c(c(C(=O)OCC(=O)NC4CCS(=O)(=O)C4)c2c1)CCCC3 (configuration not stated)	1.4	43.0*	x	-0.1	x	2.9
O=S(=O)(c1ccccc1)c1ccc(C(F)(F)F)cn1	-4.7	43.6*	3.5	0.0	1.2	-2.6
COc1ccc(C[C@@H]2CCc3cnnn3COC[C@H](C)NC2=O)cc1	x	x	-7.4	0.0	x	x
O=S(=O)(c1cccc(F)c1)N1CC[C@@H]2[C@@H](CO)Nc3ccc(C#Cc4cccc(F)c4)cc3[C@@H]21	22.8*	-0.2	-5.8	0.3	x	-1.9
COc1ccc(S(=O)(=O)N(C)C[C@H]2OCCCC[C@H](C)Oc3ccc(NC(=O)Nc4c(C)noc4C)cc3C(=O)N([C@H](C)CO)C[C@@H]2C)cc1	67.0*	-0.1	2.3	0.3	-1.0	-1.7
COc1ccc(S(=O)(=O)N[C@@H]2CC[C@H](CC(=O)NCc3ccccc3F)O[C@@H]2CO)cc1	1.1	0.1	x	-0.4	-1.0	3.8
O=C(C[C@H]1CC[C@H](NC(=O)C2CCC2)[C@@H](CO)O1)NC1CCC1	40.5*	-0.3	x	0.2	-2.5	18.9
CC(C)C[C@@H]1COc2cc(N3CCCC3)ccc2S(=O)(=O)N1	4.7	-0.3	2.7	0.2	-1.8	x
C[C@@H]1CN([C@H](C)CO)C(=O)Cc2cc(NC(=O)c3ccncc3)ccc2O[C@H]1CN(C)Cc1ccc(C(=O)Nc2ccccc2N)cc1	-1.9	-0.5	x	0.0	x	x
C[C@H](CO)N1C[C@H](C)[C@@H](CN(C)C(=O)c2ccncc2)Oc2cc(C#CC3CC3)ccc2S1(=O)=O	14.0	0.0	x	-0.7	5.4	x
COc1ccc(CN(C2CCCC2)S(=O)(=O)c2ccc(-n3cnnn3)cc2)cc1OC	x	x	31.1*	x	x	0.9
O=C(Nc1nnc(-c2ccncc2)o1)c1ccc2ccccc2c1	0.2	0.1	-3.0	-0.1	-3.1	20.0
C[C@@H]1CN([C@@H](C)CO)C(=O)Cc2cc(NC(=O)Nc3ccc(F)cc3)ccc2O[C@H]1CN(C)C(=O)NC1CCCCC1	-2.9	-0.1	x	0.4	-2.2	10.6
COCC(=O)OCC(=O)N1N=C(c2ccc(Cl)cc2)CC1c1ccco1 (configuration not stated)	2.4	44.0*	0.0	0.0	-1.4	19.8
SMILES	DENV2 CPE	FGF22 binding	FN deposit inh	XiGFP reactiv	SIRT5 block	ARNT TACC3 PPI
CCOc1ccc(NC(=O)CSc2nnc(-c3ccccn3)n2N)cc1	x	x	3.8	x	x	19.8
C[C@H](CO)N1C[C@H](C)[C@@H](CN(C)CC2CCCCC2)Oc2c(NC(=O)Nc3ccc(C(F)(F)F)cc3)cccc2C1=O	-6.9	0.3	x	0.0	-4.9	1.6
O=C(O)CSc1ncnc2c1sc1nc(-c3ccccc3)c3c(c12)CCC3	11.5	-0.3	12.0	0.5	18.1*	7.0
Cc1ccc(C(=O)OCC(=O)Nc2ccc(C(N)=O)cc2)s1	-2.6	0.1	-4.0	0.0	-5.4	-4.0
C[C@@H]1CN([C@H](C)CO)C(=O)c2cccc(NC(=O)c3ccncc3)c2O[C@@H]1CN(C)C(=O)Nc1ccccc1	54.2*	-0.3	x	0.1	6.2	-17.7
O=C(c1ccccc1F)N(Cc1cccnc1)Cc1cc2cc3c(cc2[nH]c1=O)OCCO3	-6.2	43.0*	1.8	0.1	-1.3	0.0
C[C@@H]1CCCCO[C@@H](CN(C)S(=O)(=O)c2cccs2)[C@H](C)CN([C@H](C)CO)C(=O)c2cc(NS(C)(=O)=O)ccc2O1	-4.0	0.9	x	0.1	3.1	17.5
Cc1ccc(C2=C/C(=C/c3cccnc3)C(=O)O2)c(C)c1	1.4	44.3*	-1.3	0.0	-1.7	3.1
O=C(O)c1cccc(NC(=S)N/N=C/c2cccc(O)c2)c1	8.2	x	-12.3	0.3	-1.3	x
COc1ccc2c3c([nH]c2c1)[C@H](CO)N(Cc1ccccc1)CC31CCN(C(=O)c2cccnc2)CC1	x	x	x	0.2	x	x
C/C(=N/NC(N)=S)c1cc2ccc(O)cc2oc1=O	6.1	0.0	0.6	-0.1	-11.4	39.4*
COc1ccc(NC(=O)Nc2ccc3c(c2)C(=O)N([C@H](C)CO)C[C@@H](C)[C@@H](CN(C)S(=O)(=O)c2ccc(Cl)cc2)OCCCC[C@H](C)O3)cc1	40.0*	-0.4	10.0	0.0	-0.9	-4.4
CO[C@@H](CN(C)Cc1cc(F)ccc1F)[C@H](C)CN(C(=O)Nc1ccc(F)cc1)[C@@H](C)CO	2.8	0.2	-12.7	0.0	-1.0	1.4
CN(C)CC#Cc1ccc([C@H]2[C@@H](CO)N(C(=O)C3CC3)[C@H]2C#N)cc1	32.5*	-0.1	-0.5	-0.1	0.7	1.9
COc1ccccc1NC(=O)N1C[C@H](O)COC[C@H]2O[C@H](CC(=O)NCc3ccccc3)CC[C@@H]21	1.8	0.0	-4.6	0.1	1.8	-5.7
Cc1cc(N/N=C/c2ccc([N+](=O)[O-])o2)nc2ccccc12	1.6	0.6	-24.8	42.6*	2.3	1.8
C[C@@H]1CCCCO[C@H](CN(C)S(C)(=O)=O)[C@@H](C)CN([C@@H](C)CO)C(=O)c2cc(NC(=O)NC3CCCCC3)ccc2O1	-2.8	0.1	2.9	0.1	-2.6	-2.8
CS(=O)(=O)N1[C@@H](C#N)[C@@H](c2ccccc2-c2ccccc2F)[C@@H]1CO	-1.0	x	-5.4	0.0	-0.2	x

Assay outcomes: PubChem BioAssay, Broad Institute
